From ChEMBL document CHEMBL4350961, “Discovery of Pyrrolo[3,2- d]pyrimidin-4-one Derivatives as a New Class of Potent and Cell-Active Inhibitors of P300/CBP-Associated Factor Bromodomain” (J Med Chem, 2019)
Active and inactive are the calls of the source.

How the values were obtained:
[1] = molecular target: Bromodomain testis-specific protein (Homo sapiens) (UniProt Q58F21); experiment: Binding affinity to human partial length BRDT bromodomain 2 (K250 to E382 residues) expressed in bacterial expression system at 1 uM by BROMOscan assay
In short: (§1)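 BROMOscan bromodomain cross-screen run by an outside service, compound at 1 µM against 32 recombinant bromodomains. Binding given as percent of control.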

[2] = organism: Homo sapiens; experiment: Inhibition of recombinant human BrSK2 S251I mutant (2 to end residues) at 10 uM using KKLNRTLSFAEPG as substrate measured after 40 mins in presence of [gamma33P]ATP by scintillation counting method
[3] = molecular target: Rhodopsin kinase GRK1 (Homo sapiens) (UniProt Q15835); experiment: Inhibition of recombinant full-length human GRK1 at 10 uM using KKKKERLLDDRHDSGLDSMKDEE as substrate measured after 40 mins in presence of [gamma33P]ATP by scintillation counting method
Chain of Rhodopsin kinase GRK1 (Homo sapiens) (Q15835 whole entry): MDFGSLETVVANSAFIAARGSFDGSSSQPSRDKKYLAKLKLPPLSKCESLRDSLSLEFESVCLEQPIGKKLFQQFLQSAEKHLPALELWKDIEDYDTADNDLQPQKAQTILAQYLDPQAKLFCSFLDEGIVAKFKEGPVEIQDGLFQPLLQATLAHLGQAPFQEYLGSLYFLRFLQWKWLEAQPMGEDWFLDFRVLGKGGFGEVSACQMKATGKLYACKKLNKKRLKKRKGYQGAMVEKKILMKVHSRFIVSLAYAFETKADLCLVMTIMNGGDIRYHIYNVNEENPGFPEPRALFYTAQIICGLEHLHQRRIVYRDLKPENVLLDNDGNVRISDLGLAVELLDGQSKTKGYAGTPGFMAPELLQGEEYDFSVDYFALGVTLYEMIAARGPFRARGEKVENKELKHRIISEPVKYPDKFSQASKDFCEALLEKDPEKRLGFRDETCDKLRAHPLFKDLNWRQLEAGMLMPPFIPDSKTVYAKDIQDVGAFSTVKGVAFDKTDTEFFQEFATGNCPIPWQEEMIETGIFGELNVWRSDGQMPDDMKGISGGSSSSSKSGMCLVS

[4] = tested on: RAF proto-oncogene serine/threonine-protein kinase (Homo sapiens), P04049 [Y340D,Y341D]; experiment: Inhibition of recombinant human c-RAF Y340D/Y341D mutant (360 to end residues) at 10 uM using inactive MEK1 as substrate measured after 40 mins in presence of [gamma33P]ATP by scintillation counting method
[5] = molecular target: Calcium/calmodulin-dependent protein kinase type II subunit gamma (Homo sapiens) (UniProt Q13555); experiment: Inhibition of recombinant full-length human CaMK2gamma (1 to 330 residues) at 10 uM using calmodulin as substrate measured after 40 mins in presence of [gamma33P]ATP by scintillation counting method
[6] = molecular target: Testis-specific serine/threonine-protein kinase 4 (Homo sapiens) (UniProt Q6SA08); experiment: Inhibition of recombinant full-length human TSSK4 at 10 uM using KKLNRTLSFAEPG as substrate measured after 40 mins in presence of [gamma33P]ATP by scintillation counting method
Chain of Testis-specific serine/threonine-protein kinase 4 (Homo sapiens) (Q6SA08 whole entry): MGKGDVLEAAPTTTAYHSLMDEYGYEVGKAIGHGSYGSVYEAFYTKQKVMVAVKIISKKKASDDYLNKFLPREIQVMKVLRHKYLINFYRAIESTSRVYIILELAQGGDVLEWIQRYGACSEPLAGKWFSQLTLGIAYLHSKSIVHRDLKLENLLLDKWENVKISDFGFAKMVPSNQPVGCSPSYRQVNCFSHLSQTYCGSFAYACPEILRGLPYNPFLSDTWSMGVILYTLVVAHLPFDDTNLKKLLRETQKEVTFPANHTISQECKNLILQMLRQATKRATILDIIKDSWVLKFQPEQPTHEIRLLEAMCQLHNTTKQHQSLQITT

[7] = molecular target: DNA-dependent protein kinase catalytic subunit (Homo sapiens) (UniProt P78527); experiment: Inhibition of recombinant full-length human DNA-PK at 10 uM using GST-cMyc-p53 as substrate measured after 40 mins by fluorescence assay
[8] = tested on: Dual specificity protein kinase TTK (Homo sapiens), P33981 [S389A]; experiment: Inhibition of recombinant full-length human TTK S389A mutant at 10 uM using MBP as substrate measured after 40 mins in presence of [gamma33P]ATP by scintillation counting method
[9] = molecular target: Histone acetyltransferase p300 (Homo sapiens) (UniProt Q09472); experiment: Binding affinity to human partial length EP300 (A1040 to G1161 residues) expressed in bacterial expression system at 1 uM by BROMOscan assay; in short: as §1
[10] = molecular target: Serine/threonine-protein kinase 25 (Homo sapiens) (UniProt O00506); experiment: Inhibition of human STK25 (1 to 308 residues) using RLGRDKYKTLRQIRQ as substrate measured after 40 mins in presence of [gamma33P]ATP by scintillation counting method
In short: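 Kinase panel of 422 kinases screened by Eurofins KinaseProfiler at a single test-compound concentration of 10 µM.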

[11] = molecular target: Serine/threonine-protein kinase 32A (Homo sapiens) (UniProt Q8WU08); experiment: Inhibition of recombinant full-length human STK32A at 10 uM using casein as substrate measured after 120 mins in presence of [gamma33P]ATP by scintillation counting method
Chain of Serine/threonine-protein kinase 32A (Homo sapiens) (Q8WU08 whole entry, the tested form may be a part): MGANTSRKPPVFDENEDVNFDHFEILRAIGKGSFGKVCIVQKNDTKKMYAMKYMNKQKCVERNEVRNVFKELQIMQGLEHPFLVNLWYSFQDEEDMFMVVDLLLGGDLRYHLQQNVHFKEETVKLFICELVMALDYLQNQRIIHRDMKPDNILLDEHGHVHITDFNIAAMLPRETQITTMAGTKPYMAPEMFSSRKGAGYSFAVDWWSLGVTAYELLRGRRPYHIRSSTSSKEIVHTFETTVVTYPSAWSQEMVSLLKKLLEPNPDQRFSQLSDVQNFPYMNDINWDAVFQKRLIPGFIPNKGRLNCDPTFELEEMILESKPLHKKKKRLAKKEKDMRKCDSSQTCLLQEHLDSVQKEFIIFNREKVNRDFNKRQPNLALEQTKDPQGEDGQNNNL

[12] = molecular target: Bone morphogenetic protein receptor type-2 (Homo sapiens) (UniProt Q13873); experiment: Inhibition of recombinant human BMPR2 (172 to 734 residues) at 10 uM using myelin basic protein as substrate measured after 120 mins in presence of [gamma33P]ATP by scintillation counting method
Chain of Bone morphogenetic protein receptor type-2 (Homo sapiens) (Q13873 whole entry, the tested form may be a part): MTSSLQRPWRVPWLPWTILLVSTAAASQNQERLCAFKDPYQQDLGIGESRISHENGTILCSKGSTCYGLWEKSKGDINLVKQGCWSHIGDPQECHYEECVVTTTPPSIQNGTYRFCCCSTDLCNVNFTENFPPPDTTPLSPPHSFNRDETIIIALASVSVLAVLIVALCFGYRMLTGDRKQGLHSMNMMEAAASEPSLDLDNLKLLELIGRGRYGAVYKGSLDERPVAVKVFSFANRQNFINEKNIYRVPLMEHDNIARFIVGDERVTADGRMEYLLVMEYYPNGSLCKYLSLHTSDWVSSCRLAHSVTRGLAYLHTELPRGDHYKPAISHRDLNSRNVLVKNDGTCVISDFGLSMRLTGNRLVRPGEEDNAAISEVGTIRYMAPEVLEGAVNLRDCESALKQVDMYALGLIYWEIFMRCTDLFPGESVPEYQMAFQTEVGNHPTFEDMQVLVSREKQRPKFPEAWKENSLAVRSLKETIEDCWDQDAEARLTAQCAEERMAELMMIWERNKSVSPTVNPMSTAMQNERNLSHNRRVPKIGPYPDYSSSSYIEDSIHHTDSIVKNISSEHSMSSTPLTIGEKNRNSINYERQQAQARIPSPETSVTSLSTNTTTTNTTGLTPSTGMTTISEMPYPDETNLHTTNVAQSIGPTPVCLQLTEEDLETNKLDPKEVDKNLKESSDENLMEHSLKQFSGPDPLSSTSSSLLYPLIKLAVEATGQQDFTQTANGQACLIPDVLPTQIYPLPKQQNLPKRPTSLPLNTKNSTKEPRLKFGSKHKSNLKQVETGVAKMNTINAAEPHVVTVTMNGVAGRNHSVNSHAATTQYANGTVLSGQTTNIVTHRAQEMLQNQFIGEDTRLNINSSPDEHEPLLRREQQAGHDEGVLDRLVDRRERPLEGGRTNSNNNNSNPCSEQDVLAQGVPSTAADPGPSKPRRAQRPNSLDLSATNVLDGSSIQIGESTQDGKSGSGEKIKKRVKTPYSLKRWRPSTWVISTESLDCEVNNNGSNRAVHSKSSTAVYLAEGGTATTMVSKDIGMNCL

[13] = molecular target: Serine/threonine-protein kinase DCLK2 (Homo sapiens) (UniProt Q8N568); experiment: Inhibition of recombinant human DCAMKL2 (376 to end residues) at 10 uM using KKLNRTLSFAEPG as substrate measured after 40 mins in presence of [gamma33P]ATP by scintillation counting method
[14] = molecular target: Focal adhesion kinase 1 (Homo sapiens) (UniProt Q05397); experiment: Inhibition of recombinant human FAK (411 to 686 residues) at 10 uM using EEEEYEEEEEEYYIIEEEEEEYEEEEEEYYEEEEEEKKKK as substrate measured after 40 mins in presence of [gamma33P]ATP by scintillation counting method
[15] = molecular target: Ephrin type-B receptor 4 (Homo sapiens) (UniProt P54760); experiment: Inhibition of recombinant human EphB4 (561 to end residues) at 10 uM using poly (Glu, Tyr) 4:1 as substrate measured after 40 mins in presence of [gamma33P]ATP by scintillation counting method
[16] = molecular target: Dual specificity tyrosine-phosphorylation-regulated kinase 1B (Homo sapiens) (UniProt Q9Y463); experiment: Inhibition of recombinant full-length human DYRK1B at 10 uM using RRRFRPASPLRGPPK as substrate measured after 40 mins in presence of [gamma33P]ATP by scintillation counting method
[17] = molecular target: cAMP-dependent protein kinase catalytic subunit PRKX (Homo sapiens) (UniProt P51817); experiment: Inhibition of recombinant full-length human PrKX at 10 uM using RRRLSFAEPG as substrate measured after 40 mins in presence of [gamma33P]ATP by scintillation counting method
Chain of cAMP-dependent protein kinase catalytic subunit PRKX (Homo sapiens) (P51817 whole entry, the tested form may be a part): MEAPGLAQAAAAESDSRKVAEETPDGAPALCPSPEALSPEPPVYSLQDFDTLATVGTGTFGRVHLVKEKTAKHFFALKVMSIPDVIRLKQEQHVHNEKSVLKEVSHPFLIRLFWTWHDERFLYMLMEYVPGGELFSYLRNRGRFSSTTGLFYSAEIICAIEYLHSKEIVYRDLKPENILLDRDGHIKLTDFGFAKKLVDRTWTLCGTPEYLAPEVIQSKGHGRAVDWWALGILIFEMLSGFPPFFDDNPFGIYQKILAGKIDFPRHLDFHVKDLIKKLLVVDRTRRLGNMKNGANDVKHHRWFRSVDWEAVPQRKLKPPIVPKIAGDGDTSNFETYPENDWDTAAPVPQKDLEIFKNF

[18] = molecular target: CREB-binding protein (Homo sapiens) (UniProt Q92793); experiment: Binding affinity to human partial length CREBBP (R1081 to G1197 residues) expressed in bacterial expression system at 1 uM by BROMOscan assay; in short: as §1
[19] = organism: Mus musculus; experiment: Inhibition of recombinant mouse ARG M982V/A562 mutant (27 to end residues) at 10 uM using EAIYAAPFAKKK as substrate measured after 40 mins in presence of [gamma33P]ATP by scintillation counting method
[20] = tested on: Hepatocyte growth factor receptor (Homo sapiens), P08581 [M1250T]; experiment: Inhibition of recombinant human MET A1209G/V1290L/M1268T mutant (974 to end residues) at 10 uM using KKKGQEEEYVFIE as substrate measured after 40 mins in presence of [gamma33P]ATP by scintillation counting method
[21] = molecular target: Bone morphogenetic protein receptor type-1B (Homo sapiens) (UniProt O00238); experiment: Inhibition of recombinant human ALK6 (148 to end residues) at 10 uM using casein as substrate measured after 40 mins in presence of [gamma33P]ATP by scintillation counting method
[22] = molecular target: Serine/threonine-protein kinase WNK2 (Homo sapiens) (UniProt Q9Y3S1); experiment: Inhibition of human WNK2 (166 to 489 residues) using myelin basic protein as substrate measured after 40 mins in presence of [gamma33P]ATP by scintillation counting method
Chain of Serine/threonine-protein kinase WNK2 (Homo sapiens) (Q9Y3S1 whole entry, the tested form may be a part): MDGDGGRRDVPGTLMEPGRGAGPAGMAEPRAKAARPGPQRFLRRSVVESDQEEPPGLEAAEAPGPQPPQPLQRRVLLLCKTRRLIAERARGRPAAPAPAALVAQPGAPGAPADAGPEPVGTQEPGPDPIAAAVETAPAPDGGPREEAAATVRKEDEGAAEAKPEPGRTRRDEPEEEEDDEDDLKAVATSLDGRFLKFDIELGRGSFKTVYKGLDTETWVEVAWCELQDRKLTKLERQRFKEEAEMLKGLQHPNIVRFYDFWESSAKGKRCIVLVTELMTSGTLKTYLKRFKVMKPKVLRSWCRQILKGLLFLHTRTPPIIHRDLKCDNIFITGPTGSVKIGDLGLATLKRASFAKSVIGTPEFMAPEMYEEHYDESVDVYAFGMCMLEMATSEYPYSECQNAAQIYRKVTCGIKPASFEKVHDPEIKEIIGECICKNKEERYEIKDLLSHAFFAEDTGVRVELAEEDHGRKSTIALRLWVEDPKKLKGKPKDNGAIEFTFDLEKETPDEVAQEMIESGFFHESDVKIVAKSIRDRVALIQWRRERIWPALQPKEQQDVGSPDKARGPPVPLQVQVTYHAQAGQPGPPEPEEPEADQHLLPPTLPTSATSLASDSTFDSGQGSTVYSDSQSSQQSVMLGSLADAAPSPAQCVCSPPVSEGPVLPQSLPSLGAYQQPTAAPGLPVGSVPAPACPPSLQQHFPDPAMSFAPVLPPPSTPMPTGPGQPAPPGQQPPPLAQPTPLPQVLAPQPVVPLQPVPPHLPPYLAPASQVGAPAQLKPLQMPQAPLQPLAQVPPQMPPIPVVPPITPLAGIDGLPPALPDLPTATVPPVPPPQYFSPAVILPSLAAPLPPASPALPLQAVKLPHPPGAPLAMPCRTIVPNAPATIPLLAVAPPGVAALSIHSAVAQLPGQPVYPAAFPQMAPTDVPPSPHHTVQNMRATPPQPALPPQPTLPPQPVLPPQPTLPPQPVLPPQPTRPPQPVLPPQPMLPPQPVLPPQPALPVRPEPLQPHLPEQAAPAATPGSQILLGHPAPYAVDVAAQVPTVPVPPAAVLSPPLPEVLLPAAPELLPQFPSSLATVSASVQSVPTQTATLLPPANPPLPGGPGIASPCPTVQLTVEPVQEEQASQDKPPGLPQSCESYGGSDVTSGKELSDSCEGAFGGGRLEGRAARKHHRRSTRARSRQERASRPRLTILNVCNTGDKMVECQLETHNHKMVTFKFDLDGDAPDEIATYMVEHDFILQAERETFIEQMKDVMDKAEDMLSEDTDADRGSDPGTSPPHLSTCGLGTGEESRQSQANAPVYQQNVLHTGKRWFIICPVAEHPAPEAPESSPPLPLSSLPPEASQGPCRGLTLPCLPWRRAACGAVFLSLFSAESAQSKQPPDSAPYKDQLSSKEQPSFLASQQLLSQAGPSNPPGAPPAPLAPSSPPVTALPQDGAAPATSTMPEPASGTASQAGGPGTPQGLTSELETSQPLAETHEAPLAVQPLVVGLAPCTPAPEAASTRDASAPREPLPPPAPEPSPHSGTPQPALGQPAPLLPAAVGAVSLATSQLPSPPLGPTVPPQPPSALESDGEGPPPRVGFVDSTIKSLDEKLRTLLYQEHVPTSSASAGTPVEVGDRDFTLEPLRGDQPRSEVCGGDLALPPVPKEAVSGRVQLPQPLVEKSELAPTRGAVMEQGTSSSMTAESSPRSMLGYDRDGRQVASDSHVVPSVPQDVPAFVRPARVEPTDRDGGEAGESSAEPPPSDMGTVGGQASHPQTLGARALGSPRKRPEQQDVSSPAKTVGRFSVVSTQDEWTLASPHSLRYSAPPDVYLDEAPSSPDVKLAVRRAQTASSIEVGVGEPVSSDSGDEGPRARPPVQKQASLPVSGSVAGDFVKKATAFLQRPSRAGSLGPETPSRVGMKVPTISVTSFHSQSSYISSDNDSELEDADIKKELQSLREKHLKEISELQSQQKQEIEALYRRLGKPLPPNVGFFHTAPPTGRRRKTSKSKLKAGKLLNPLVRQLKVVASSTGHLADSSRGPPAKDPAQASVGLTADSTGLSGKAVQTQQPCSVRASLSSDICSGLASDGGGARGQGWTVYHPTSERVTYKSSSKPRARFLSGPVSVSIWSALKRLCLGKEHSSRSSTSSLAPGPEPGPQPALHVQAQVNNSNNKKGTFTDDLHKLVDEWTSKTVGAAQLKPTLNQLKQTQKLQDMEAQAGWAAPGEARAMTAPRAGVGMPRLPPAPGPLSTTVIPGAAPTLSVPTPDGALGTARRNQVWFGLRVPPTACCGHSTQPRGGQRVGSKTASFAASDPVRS

[23] = molecular target: Serine/threonine-protein kinase 4 (Homo sapiens) (UniProt Q13043); experiment: Inhibition of recombinant full-length human MST1 at 10 uM using KKSRGDYMTMQIG as substrate measured after 40 mins in presence of [gamma33P]ATP by scintillation counting method

CN1C[C@H](Nc2nc3cc[nH]c3c(=O)n2C)C[C@H](c2ccc3c(c2)OCCO3)C1
inactive: Activity [1] | inhibition [2] | inhibition [3] | inhibition [4] | inhibition [5] | inhibition [6] | inhibition [7] | inhibition [8] | Activity [9] | inhibition [10] | inhibition [11] | inhibition [12] | inhibition [13] | inhibition [14] | inhibition [15] | inhibition [16] | inhibition [17] | Activity [18] | inhibition [19] | inhibition [20] | inhibition [21] | inhibition [22] | inhibition [23]
